# Shown are actives, neighbours in structure and some others; about 2.7% of the full set was active somewhere.
# RAM inhibit = yeast RAM network inhibition. S. cerevisiae dse1pr::URA3 reporter, 5-FOA growth OD615, 2 d; analog-sensitive cbk1-as2 kinase mutant strain. inhibition, % at 50 µM. 190,000 tested, 1.8% active. AID 868;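 active means inhibition above a set limit, 3 SD over mean compound inhibition, cut at about 8.4% in these data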;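 further: inhibition rescues growth on 5-FOA so higher OD means more RAM inhibition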
# sdo1 growth = sdo1-depleted yeast growth rescue; S. cerevisiae sdo1-depleted JHY4D growth rescue, OD600 30 h; active compounds read high; pdr5 snq2 efflux-pump mutant strain; z-score at 10 µM; 140,000 tested, 0.21% active;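 active means z-score above 3 at both the 24 hr and the 30 hr optical density reads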
# Yeast life ext = extends the lifespan of yeast | S. cerevisiae growth with nicotinamide, OD615; deaD strain in restrictive glucose medium | inhibition of the nicotinamide effect, % at 10 µM | 130,000 tested, 0.68% active | AID 775;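 active means inhibition above a set limit, placed 3 SD over the median of all compounds, cut at about 26% in these data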
#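 Test system – modified budding yeast, DeaD strain · Compound – single dose 10 µM compound, 0.25% DMSO · Times – culture preincubation 4 h, compound exposure 48 h, both 30 °C · Detection – optical density (absorbance) at 615 nm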
# BB579 growth dn = chemicals that inhibit yeast BB579 growth in restrictive medium (lifespan-shortening candidates); S. cerevisiae BB579 growth, OD615, 48 h; 140,000 tested, 0.51% active; inhibition, % at 10 µM;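 active means inhibition above a set limit, 3 SD over the mean compound inhibition, cut at about 44% in these data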
#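 Material: Saccharomyces cerevisiae DeaD strain BB579, replicative lifespan model yeast; buffer or medium: CSMM-D restrictive synthetic medium containing dextrose (glucose); compound: 10 µM single dose, DMSO 0.25%; timing: 48 h compound exposure at 30 °C after 4 h preincubation; signal: turbidity as optical density at 615 nm; benchmarks: positive control amphotericin B 10 µg/mL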
# A number is an active result; - = inactive; . = no result given.
SMILES,RAM inhibit,sdo1 growth,Yeast life ext,BB579 growth dn
Cc1cc(=O)c(C(=O)O)cn1-c1ccc(C(C)C)cc1,-,.,.,.
C=CCn1c(C)cc(C(=O)CSc2nc3ccccc3[nH]2)c1C,-,-,-,-
CN(C)CCCNC(=O)c1cc(C(=O)C2CCCCC2)c[nH]1,-,.,.,.
Cc1ccc(C2CC(C(F)(F)F)n3nc(C(=O)Nc4c(C)n(C)n(-c5ccccc5)c4=O)cc3N2)cc1 (stereo not drawn),9.9,.,.,.
COc1ccc(-c2noc(CCC(=O)NCCc3cccc(C)c3)n2)cc1,-,.,.,.
COc1cc(/C=C\C(=O)NCc2ccc3[nH]c(C)cc3c2)cc(OC)c1OC,-,-,-,-
C=CCNc1nnc(SC2CC(=O)N(c3ccc(OCCC)cc3)C2=O)s1 (stereo not drawn),-,-,-,-
COc1cc(/C=N/NC(=O)C(=O)NCC2CCCO2)ccc1O (stereo not drawn),-,-,-,-
CCN(CC)C(=O)COc1ccc(C=O)cc1OC,-,-,-,-
CC(=O)c1ccc(N2CCN(C(=O)c3ccc(Cn4c(=S)[nH]c5ccc(N6CCOCC6)cc5c4=O)cc3)CC2)cc1,9.4,.,.,.
c1cncc(-c2nnc(-c3cccnc3)nn2)c1,-,-,-,53
COc1ccccc1CNC(=O)c1nn(-c2ccc(C)cc2)c(=O)c2c1c1ccccc1n2C,9.4,-,-,-
COc1ccccc1-c1cc(C(=O)Nc2ccccc2SC)no1,9.0,-,-,-
C=C(C(=O)c1ccccc1)C(C)C(=C)C(=O)c1ccccc1,-,-,46,-
CSCCC(NC(N)=O)C(=O)Nc1ccc(C)cc1 (stereo not drawn),-,.,.,.
COCCCNC(=O)/C(C#N)=C/c1ccc(OCC(=O)O)c(OC)c1,-,-,-,-
CCCN(CC1CC1)C(=O)COC(=O)c1ccc2c(c1)C(=O)N(c1ccc(OCC)cc1)C2=O,10.7,.,.,.
Cc1ccc2c(c1)c(N=Nc1cccc(C(=O)O)c1)c(O)n2C,-,.,.,.
COc1ccc(CCN2C(=O)C(O)=C(C(=O)c3ccco3)C2c2cccs2)cc1OC (stereo not drawn),-,-,83,-
Cc1cccc(C(=O)OCC(=O)NC(C)CCc2ccccc2)c1 (stereo not drawn),10,.,.,.
Clc1ccc(CSc2cc3c(nn2)-c2ccccc2CC3)cc1Cl,10,-,-,-
O=C(COc1ccc(Br)cc1Br)NC1CCCC1,-,.,.,.
COc1ccccc1-c1cc(C(F)(F)F)nc(NCc2cccs2)n1,10.0,-,-,-
O=C1c2cccc3c([N+](=O)[O-])ccc(c23)C(=O)N1c1ccc(Cl)cn1,-,-,33,-
C=CCn1c(-c2cccn(Cc3ccccc3)c2=O)n[nH]c1=S,-,-,-,-
SMILES,RAM inhibit,sdo1 growth,Yeast life ext,BB579 growth dn
O=C(COc1ccc(Br)cc1Cl)NC1CCCCC1,8.9,-,-,-
O=C(NCc1ccccn1)[C@@H]1C[C@H]1[C@@H](NP(=O)(c1ccccc1)c1ccccc1)c1ccccc1,-,-,-,-
C=CCn1c(=O)/c(=C2/Sc3cc(OC)ccc3N2C)s/c1=C1\C(=O)N(CC)C(=S)N1C,10.5,.,.,.
COc1ccc(OC2C(=O)N(CCc3ccc(OC)c(OC)c3)C2c2ccc3c(c2)OCO3)cc1 (stereo not drawn),-,-,-,-
Cc1noc(C)c1COc1cccc(C(=O)NCc2ccccc2Cl)c1,-,-,-,-
Cc1cc(C)nc(-n2cc(C(=O)c3cc(F)ccc3O)cn2)n1,-,-,30,-
Cc1nc(N/N=C/c2ccccn2)sc1C,-,-,-,44
Cc1ncoc1C(=O)Nc1cccc(Cl)c1C,-,-,-,-
Cc1cccc(/C=C2\CCC(=C3SCCCS3)C2=O)c1,9.4,-,-,-
Cc1ccc(S(=O)(=O)N(Cc2ccccc2)c2ccccc2C(=O)NCc2ccco2)cc1,9.0,-,-,-
Cc1cnc(NC(=O)CSc2nnc(Cc3ccccc3)n2C)s1,-,-,-,-
NC(=S)n1[nH]c(-c2ccc([N+](=O)[O-])cc2)c(N=Nc2ccccc2[N+](=O)[O-])c1=O,-,.,.,.
O=C(OCn1ncc(Cl)c(Cl)c1=O)c1cccc(C(F)(F)F)c1,-,-,-,62.0
Cc1ccc(-c2ccc(/C=C3\C(=O)ON=C3c3ccccc3)o2)c([N+](=O)[O-])c1,-,-,71.0,-
CC1CCC2(CC1)NC(=S)N(c1ccccc1)N2 (stereo not drawn),-,-,-,69
Cc1oc(-c2ccc3c(c2)OCCO3)cc1C(=O)O,-,-,.,90
O=C(NNc1ccccn1)C(c1ccccc1)c1ccccc1,-,.,.,.
CCOc1ccc(NC(=O)Cn2nnc(C(=O)NCc3ccccc3OC)c2N)cc1,9.9,-,-,-
Cc1nc2sc3c(c2c(=O)o1)CCC3,-,-,-,-
CCN(CC)c1ccc(/C=N/NC(=S)NCc2ccccc2)cc1,-,-,-,-
COc1ccccc1N=C(C)C1=C(O)CC(c2ccccc2)CC1=O (stereo not drawn),-,.,.,.
CCOc1ccc(/C=N/OCC(=O)Nc2ccc(OCc3ccccc3)cc2)cc1OC,11.3,-,-,-
CCCc1ccc(Oc2cn[nH]c2-c2ccc(O)c(C)c2O)cc1,-,-,-,99.6
COc1cccc(-c2cc(C(=O)Nc3cccc(O)c3)no2)c1,9.2,-,-,-
Cc1ccc(Cn2c(Sc3ncccn3)nc3c2c(=O)[nH]c(=O)n3C)cc1,-,-,-,-
SMILES,RAM inhibit,sdo1 growth,Yeast life ext,BB579 growth dn
CC(c1ccco1)N(C(=O)c1ccccc1NS(=O)(=O)c1cccc([N+](=O)[O-])c1)c1ccccn1 (stereo not drawn),-,-,34,-
CCOc1ccc(N=Nc2cc(C(C)C)ccc2O)cc1,10.1,-,-,-
O=C(Oc1ccc(Br)cc1C(=S)N1CCCC1)c1ccccc1Cl,-,-,-,-
COc1cccc(/C=C2\N=C(SC)SC2=O)c1OC,9.6,-,-,-
Cc1nc2sc3c(c2c(=O)o1)CC(C)(C)OC3,-,-,32.0,-
C1CN(c2nc3nonc3nc2N2C[C@H]3CC[C@H]2C3)CCS1,-,.,.,.
CCCn1c(C)cc(C(=O)COc2ccc(C)nc2[N+](=O)[O-])c1C,-,-,-,-
COc1ccc(-c2csc(NC(=S)NC(=O)c3ccco3)n2)cc1,-,.,.,.
COc1ccc(C2/C(=C(\O)c3ccc4c(c3)OCCO4)C(=O)C(=O)N2CCCN(C)C)cc1 (stereo not drawn),-,-,-,-
Cc1ccc(C)c(N2CCN(S(=O)(=O)c3c(C)noc3/C=C/N(C)C)CC2)c1,-,-,36,-
Cc1ccc(NC(=O)CCC(=O)OCC(=O)c2ccc(Oc3ccc([N+](=O)[O-])cc3)cc2)cc1,-,-,-,-
COc1ccc(C)cc1NC(=O)C(Sc1nnc(Nc2ccccc2F)s1)c1ccccc1 (stereo not drawn),-,-,-,-
N#Cc1c(-c2ccc(Cl)cc2)c(C#N)c(=O)n(N)c1N,-,-,-,-
CSc1nnc(C)c(/C=C/NOCc2cccc(F)c2)n1,-,.,.,.
Cc1nn(Cc2ccc(Cl)cc2)c(C)c1NC(=O)C1CC=CCC1C(=O)O (stereo not drawn),-,-,-,-
